Molecules are shown by their SMILES. Active and inactive are the calls of the source. No cut-off for these calls is given here.

Assay [1] addresses Secreted aspartic protease 6 (Candida albicans) (UniProt P43095). Kind of assay: Inhibition of SAP6-dependent growth in Candida albicans SAP2MS4B expressing SAP6ex4A at 100 uM incubated in YCB-BSA medium. The essentials: (§1)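 Overnight SD-medium (30°C) preculture diluted 1:100 into YCB-BSA (4 g/liter BSA as sole nitrogen source) adjusted to pH 5.0, with 25 μg/ml doxycycline inducing Tet-promoter SAP expression; incubated 37°C. Pepstatin A 7.3 μM or HIV protease inhibitors 100 μM (0.125% DMSO final); DMSO-only control. OD600 monitored over time.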

For assay [2], the target named is Secreted aspartic protease 8 (Candida albicans) (UniProt O42778). Kind of assay: Inhibition of SAP8-dependent growth in Candida albicans SAP2MS4B expressing SAP8ex4A at 100 uM incubated in YCB-BSA medium. The essentials:
(§2)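 Overnight SD-medium (30°C) preculture diluted 1:100 into YCB-BSA (yeast carbon base plus 4 g/liter BSA as sole nitrogen source) adjusted to pH 4.0, with 50 μg/ml doxycycline to induce Tet-promoter SAP expression; incubated 30°C. Pepstatin A 7.3 μM or HIV protease inhibitors 100 μM (0.125% DMSO final); DMSO-only control. Growth followed as OD600 over time.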

The target of assay [3] is Secreted aspartic protease 1 (Candida albicans) (UniProt P0CY26). Kind of assay: Inhibition of SAP1-dependent growth in Candida albicans SAP2MS4B expressing SAP1ex4A at 100 uM incubated in YCB-BSA medium. The essentials:
as §2

Assay [4] has as its target T1, Secreted aspartic protease 9 (Candida albicans) (UniProt O42779).
T1 sequence (whole entry): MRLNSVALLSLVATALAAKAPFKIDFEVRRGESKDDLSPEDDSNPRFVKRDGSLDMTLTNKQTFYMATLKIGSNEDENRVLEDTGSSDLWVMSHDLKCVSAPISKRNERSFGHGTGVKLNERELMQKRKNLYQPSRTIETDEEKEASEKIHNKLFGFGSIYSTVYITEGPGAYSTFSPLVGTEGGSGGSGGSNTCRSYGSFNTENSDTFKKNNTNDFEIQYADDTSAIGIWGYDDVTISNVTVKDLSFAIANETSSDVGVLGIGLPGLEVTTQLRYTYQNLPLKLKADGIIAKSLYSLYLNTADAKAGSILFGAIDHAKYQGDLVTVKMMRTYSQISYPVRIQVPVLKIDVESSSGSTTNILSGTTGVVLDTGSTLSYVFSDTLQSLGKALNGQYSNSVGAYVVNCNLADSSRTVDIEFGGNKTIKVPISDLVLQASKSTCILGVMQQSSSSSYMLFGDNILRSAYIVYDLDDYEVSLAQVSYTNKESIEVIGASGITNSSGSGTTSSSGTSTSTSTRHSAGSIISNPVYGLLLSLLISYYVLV
Kind of assay: Inhibition of SAP9-dependent growth in Candida albicans SAP2MS4B expressing SAP9deltaC493 at 100 uM incubated in YCB-BSA medium. The essentials:
as §1

The target of assay [5] is Secreted aspartic protease 2 (Candida albicans) (UniProt P0CS83). Kind of assay: Inhibition of SAP2-dependent growth in Candida albicans SAP2MS4B expressing SAP2ex4A at 100 uM incubated in YCB-BSA medium. The essentials: as §2
The target of assay [6] is Secreted aspartic protease 3 (Candida albicans) (UniProt P0CY28). In words: Inhibition of SAP3-dependent growth in Candida albicans SAP2MS4B expressing SAP3ex4A at 100 uM incubated in YCB-BSA medium. The essentials:
as §2

In assay [7] the target is T2, Secreted aspartic protease 5 (Candida albicans (strain SC5314 / ATCC MYA-2876) (Yeast)) (UniProt P43094).
T2 sequence (whole entry): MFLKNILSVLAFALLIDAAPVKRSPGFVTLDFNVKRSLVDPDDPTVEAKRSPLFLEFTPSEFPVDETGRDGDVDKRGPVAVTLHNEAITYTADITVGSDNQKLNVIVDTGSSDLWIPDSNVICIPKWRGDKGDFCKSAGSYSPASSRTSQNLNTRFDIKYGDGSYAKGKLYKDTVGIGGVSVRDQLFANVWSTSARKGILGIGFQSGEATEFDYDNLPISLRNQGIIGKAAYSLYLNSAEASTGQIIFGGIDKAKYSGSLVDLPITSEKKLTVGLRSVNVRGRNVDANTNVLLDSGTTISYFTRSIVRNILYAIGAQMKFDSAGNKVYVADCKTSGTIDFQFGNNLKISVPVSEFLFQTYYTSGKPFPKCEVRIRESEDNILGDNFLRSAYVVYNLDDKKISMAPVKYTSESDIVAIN
Kind of assay: Inhibition of SAP5-dependent growth in Candida albicans SAP2MS4B expressing SAP5ex4A at 100 uM incubated in YCB-BSA medium. The essentials: as §1

Assay [8] deals with Candidapepsin-4 (Candida albicans (strain WO-1) (Yeast)) (UniProt P43093). In words: Inhibition of SAP4-dependent growth in Candida albicans SAP2MS4B expressing SAP4ex4A at 100 uM incubated in YCB-BSA medium. The essentials: as §1
Assay [9] concerns the target Secreted aspartic protease 6 (Candida albicans) (UniProt P43095). In words: Inhibition of SAP6-dependent growth in Candida albicans SAP2MS4B expressing SAP6ex4A at 7.3 uM incubated in YCB-BSA medium. The essentials: as §1
Assay [10] addresses Secreted aspartic protease 3 (Candida albicans) (UniProt P0CY28). In words: Inhibition of SAP3-dependent growth in Candida albicans SAP2MS4B expressing SAP3ex4A at 7.3 uM incubated in YCB-BSA medium. The essentials:
as §2

The target in assay [11] is Secreted aspartic protease 8 (Candida albicans) (UniProt O42778). Kind of assay: Inhibition of SAP8-dependent growth in Candida albicans SAP2MS4B expressing SAP8ex4A at 7.3 uM incubated in YCB-BSA medium. The essentials: as §2
Assay [12] addresses Secreted aspartic protease 1 (Candida albicans) (UniProt P0CY26). Kind of assay: Inhibition of SAP1-dependent growth in Candida albicans SAP2MS4B expressing SAP1ex4A at 7.3 uM incubated in YCB-BSA medium. The essentials: as §2
Assay [13] deals with T1, Secreted aspartic protease 9 (Candida albicans). In words: Inhibition of SAP9-dependent growth in Candida albicans SAP2MS4B expressing SAP9deltaC493 at 7.3 uM incubated in YCB-BSA medium. The essentials:
as §1

Assay [14] addresses Candidapepsin-4 (Candida albicans (strain WO-1) (Yeast)) (UniProt P43093). In words: Inhibition of SAP4-dependent growth in Candida albicans SAP2MS4B expressing SAP4ex4A at 7.3 uM incubated in YCB-BSA medium. The essentials:
as §1

For assay [15], the target named is T2, Secreted aspartic protease 5 (Candida albicans (strain SC5314 / ATCC MYA-2876) (Yeast)). Kind of assay: Inhibition of SAP5-dependent growth in Candida albicans SAP2MS4B expressing SAP5ex4A at 7.3 uM incubated in YCB-BSA medium. The essentials: as §1

Sequence of Secreted aspartic protease 8 (Candida albicans) (O42778 whole entry): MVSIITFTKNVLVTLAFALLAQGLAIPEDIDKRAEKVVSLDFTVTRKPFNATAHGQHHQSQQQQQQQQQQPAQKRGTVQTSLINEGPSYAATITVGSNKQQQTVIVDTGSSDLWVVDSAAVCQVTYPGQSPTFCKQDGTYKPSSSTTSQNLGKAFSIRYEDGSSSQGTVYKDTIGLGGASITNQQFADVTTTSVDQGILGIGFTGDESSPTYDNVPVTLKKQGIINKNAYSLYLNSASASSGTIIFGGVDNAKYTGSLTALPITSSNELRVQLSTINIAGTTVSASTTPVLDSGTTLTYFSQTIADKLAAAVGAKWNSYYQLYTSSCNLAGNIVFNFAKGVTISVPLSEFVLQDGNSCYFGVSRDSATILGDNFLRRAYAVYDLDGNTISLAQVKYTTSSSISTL
Sequence of Secreted aspartic protease 1 (Candida albicans) (P0CY26 whole entry): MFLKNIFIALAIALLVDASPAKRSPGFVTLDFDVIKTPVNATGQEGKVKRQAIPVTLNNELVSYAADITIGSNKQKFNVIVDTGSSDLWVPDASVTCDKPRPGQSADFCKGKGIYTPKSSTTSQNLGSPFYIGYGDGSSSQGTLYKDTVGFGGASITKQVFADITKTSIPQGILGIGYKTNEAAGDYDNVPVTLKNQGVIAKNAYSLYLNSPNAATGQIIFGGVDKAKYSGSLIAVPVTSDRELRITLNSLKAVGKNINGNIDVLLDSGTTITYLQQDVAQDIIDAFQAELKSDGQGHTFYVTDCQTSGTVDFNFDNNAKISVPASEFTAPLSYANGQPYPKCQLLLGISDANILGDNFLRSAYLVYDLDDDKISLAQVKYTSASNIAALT
Sequence of Candidapepsin-4 (Candida albicans (strain WO-1) (Yeast)) (P43093 whole entry): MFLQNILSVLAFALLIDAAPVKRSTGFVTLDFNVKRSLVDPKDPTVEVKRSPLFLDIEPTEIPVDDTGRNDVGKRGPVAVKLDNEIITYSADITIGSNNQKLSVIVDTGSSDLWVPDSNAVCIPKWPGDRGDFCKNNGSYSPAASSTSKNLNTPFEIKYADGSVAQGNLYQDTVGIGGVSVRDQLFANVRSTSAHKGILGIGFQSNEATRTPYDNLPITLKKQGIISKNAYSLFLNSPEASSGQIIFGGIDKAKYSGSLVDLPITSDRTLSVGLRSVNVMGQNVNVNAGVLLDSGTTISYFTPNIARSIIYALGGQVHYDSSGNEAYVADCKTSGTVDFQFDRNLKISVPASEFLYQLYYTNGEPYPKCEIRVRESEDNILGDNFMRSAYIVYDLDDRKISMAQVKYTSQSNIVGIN
Sequence of Secreted aspartic protease 6 (Candida albicans) (P43095 whole entry): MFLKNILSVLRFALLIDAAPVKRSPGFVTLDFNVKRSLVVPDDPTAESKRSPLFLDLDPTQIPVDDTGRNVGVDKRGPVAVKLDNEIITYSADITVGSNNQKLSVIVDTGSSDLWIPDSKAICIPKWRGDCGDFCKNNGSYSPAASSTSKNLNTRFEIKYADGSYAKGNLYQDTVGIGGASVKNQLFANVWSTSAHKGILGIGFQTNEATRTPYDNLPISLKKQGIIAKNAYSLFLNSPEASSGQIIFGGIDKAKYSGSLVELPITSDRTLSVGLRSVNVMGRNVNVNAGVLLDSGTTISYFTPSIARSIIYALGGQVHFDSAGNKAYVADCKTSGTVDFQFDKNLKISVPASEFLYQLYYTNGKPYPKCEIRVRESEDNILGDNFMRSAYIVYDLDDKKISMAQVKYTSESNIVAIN
Sequence of Secreted aspartic protease 3 (Candida albicans) (P0CY28 whole entry): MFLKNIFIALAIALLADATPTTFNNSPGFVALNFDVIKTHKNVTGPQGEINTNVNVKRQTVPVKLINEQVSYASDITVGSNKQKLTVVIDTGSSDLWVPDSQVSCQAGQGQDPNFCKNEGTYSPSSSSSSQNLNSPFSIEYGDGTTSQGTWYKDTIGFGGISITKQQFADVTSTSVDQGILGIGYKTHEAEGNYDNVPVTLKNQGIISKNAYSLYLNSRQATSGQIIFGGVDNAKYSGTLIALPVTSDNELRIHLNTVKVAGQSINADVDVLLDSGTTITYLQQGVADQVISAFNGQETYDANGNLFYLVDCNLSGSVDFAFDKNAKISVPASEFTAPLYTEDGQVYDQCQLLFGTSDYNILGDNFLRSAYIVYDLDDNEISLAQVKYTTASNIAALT
Sequence of Secreted aspartic protease 2 (Candida albicans) (P0CS83 57-398 limits assumed): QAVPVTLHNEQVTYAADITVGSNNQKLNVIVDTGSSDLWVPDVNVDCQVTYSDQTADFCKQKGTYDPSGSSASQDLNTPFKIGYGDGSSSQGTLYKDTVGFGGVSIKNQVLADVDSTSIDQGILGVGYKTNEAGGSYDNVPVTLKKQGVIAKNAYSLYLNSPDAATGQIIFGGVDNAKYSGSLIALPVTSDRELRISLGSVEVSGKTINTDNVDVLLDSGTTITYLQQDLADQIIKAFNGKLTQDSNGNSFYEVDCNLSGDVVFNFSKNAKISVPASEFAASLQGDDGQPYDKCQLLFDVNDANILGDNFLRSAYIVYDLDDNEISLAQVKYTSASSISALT

As to `CC(C)c1nc(CN(C)C(=O)N[C@H](C(=O)N[C@@H](Cc2ccccc2)C[C@H](O)[C@H](Cc2ccccc2)NC(=O)OCc2cncs2)C(C)C)cs1`, the result in [1], in assay [2], in assay [4], in assay [7] and in [8] was inactive. Besides, the outcome in assay [3], in assay [5] and in [6] was Active.
As for `CC(C)CC(=O)N[C@H](C(=O)N[C@H](C(=O)N[C@@H](CC(C)C)[C@@H](O)CC(=O)N[C@@H](C)C(=O)N[C@@H](CC(C)C)[C@@H](O)CC(=O)O)C(C)C)C(C)C`, the outcome in [9], in assay [10], in [11], in assay [12], in assay [13] and in assay [14] was Active. Also, the outcome in [15] was Active.
Turning to `CC(C)(C)NC(=O)[C@@H]1C[C@@H]2CCCC[C@@H]2CN1C[C@@H](O)[C@H](Cc1ccccc1)NC(=O)[C@H](CC(N)=O)NC(=O)c1ccc2ccccc2n1`, the outcome in [1], in assay [2], in assay [4], in assay [7] and in assay [8] was inactive. Further, the result in assay [3] was Active.

These data come from ChEMBL document CHEMBL1152461, “Tetracycline-inducible expression of individual secreted aspartic proteases in Candida albicans allows isoenzyme-specific inhibitor screening” (Antimicrob Agents Chemother, 2008).
